A word on the half-life: it is the time needed for the level to fall by half in the phase considered. Low values mean rapid decline, high ones slow decline.

Here are results for 1 compound from ChEMBL document CHEMBL1122318, “Aporphines. 50. Kinetics of solvolysis of N-(2-chloroethyl)norapomorphine, an irreversible dopamine receptor antagonist” (J Med Chem, 1983).

Where “and” joins values, the source holds several entries; their conditions need not be identical. Identical values can stand only once.

Holding throughout (type): ADME
Data set [1] is described as follows: Half-life period at pH 6.50(in 0.1 M […]). The following applies: 0.1 M […] buffer, pH 6.5.
The nature of data set [2]: Half-life period at pH 7.50(in 0.1 M […]). The note with it: 0.1 M […] buffer, pH 7.5.
A short description of data set [3]: Apparent rate of cyclization (kobsd) value at pH 5.60(in 0.1 M acetate). The following applies: pH 5.6. In short, it runs like this: (§1)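 Buffers were 0.1 M sodium acetate titrated with 0.1 M acetic acid below pH 6.0, and NaH2PO4–Na2HPO4 (100 mM) at pH 6.0–8.0. Remaining NCA was quantified from peak heights against a 100–900 ng standard curve. First-order kobsd came from log[NCA] versus time over at least two half-lives.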

Data set [4] is described as follows: Apparent rate of cyclization (kobsd) value at pH 8.00(in 0.1 M […]).
The nature of data set [5]: Half-life period at pH 7.00(in 0.1 M […]).
A short description of data set [6]: Apparent rate of cyclization (kobsd) value at pH 6.25(in 0.1 M phosphate). In a few lines: as §1
Data set [7] is described as follows: Half-life period at pH 5.60(in 0.1 M acetate). The note with it: 0.1 M acetate buffer, pH 5.6. In a few lines: as §1
Data set [8] in a line: Half-life period at pH 5.80(in 0.1 M acetate). The note with it: 0.1 M acetate buffer, pH 5.8. In a few lines:
as §1

Data set [9] can be described thus: Half-life period at pH 5.40(in 0.1 M acetate). The following applies: 0.1 M acetate buffer, pH 5.4. In short, it runs like this: as §1
The nature of data set [10]: Half-life period at pH 6.00(in 0.1 M […]). The note with it: 0.1 M acetate buffer.
Data set [11] can be described thus: Apparent rate of cyclization (kobsd) value at pH 6.50(in 0.1 M phosphate). The note with it: pH 6.5. In a few lines: as §1
Data set [12] is described as follows: Apparent rate of cyclization (kobsd) value at pH 7.00(in 0.1 M […]).
Data set [13] can be described thus: Apparent rate of cyclization (kobsd) value at pH 5.80(in 0.1 M acetate). The note with it: pH 5.8. In a few lines:
as §1

Data set [14] is described as follows: Apparent rate of cyclization (kobsd) value at pH 6.75(in 0.1 M phosphate). In a few lines:
as §1

Data set [15] can be described thus: Half-life period at pH 6.75(in 0.1 M […]). The following applies: 0.1 M […] buffer.
Data set [16] in a line: Apparent rate of cyclization (kobsd) value at pH 6.00(in 0.1 M phosphate). In short, it runs like this: as §1
Data set [17] can be described thus: Half-life period at pH 6.25(in 0.1 M […]). The note with it: 0.1 M […] buffer.
Data set [18] in a line: Apparent rate of cyclization (kobsd) value at pH 5.40(in 0.1 M acetate). The following applies: pH 5.4. In short, it runs like this: as §1
Data set [19] is described as follows: Half-life period at pH 8.00(in 0.1 M […]). The note with it: 0.1 M […] buffer.

Turning to `Oc1ccc2c(c1O)-c1cccc3c1[C@@H](C2)N(CCCl)CC3`, the half-life in data set [1] turned out to be 39 min; in [2], 24 min; in data set [5] (0.1 M acetate buffer), 29 min; in data set [7], 141 min; in [8] it was 107 min; in data set [9], 192 min. In addition, the half-life was 71 min in data set [10], 33 min in data set [15], 45 min in data set [17] and 22 min in [19]. Also, the k obs is 49 min⁻¹ in data set [3]; 308 min⁻¹ in data set [4]; 152 min⁻¹ in data set [6]; 175 min⁻¹ in [11]; 243 min⁻¹ and 252 min⁻¹ in data set [12]; 65 min⁻¹ in data set [13]. The k obs in data set [14] is 212 min⁻¹; in data set [16], 97 min⁻¹; in data set [18] it was 36 min⁻¹. The compound also had a T1/2 in [5] of 28 min.
